Measured values pooled from the literature.
Organism: Pseudomonas aeruginosa
Observed: microbial growth

SMILES	assay	test system	conditions	MIC
CN(C)[C@@H]1C(O)=C(C(N)=O)C(=O)[C@@]2(O)C(O)=C3C(=O)c4c(cc5ccc(CN6CCCCC6)cc5c4O)C[C@H]3C[C@@H]12	broth dilution	ATCC27853		32 µg/mL
Cc1ccc(C)n1-c1ccc(-c2nnco2)cc1	broth dilution	ATCC10145	18 h	4 µg/mL
CN(C)c1c2c(c(O)c3cc(F)ccc13)C(=O)C1=C(O)[C@]3(O)C(=O)C(C(N)=O)=C(O)[C@@H](N(C)C)[C@@H]3C[C@@H]1C2	broth dilution	ATCC27853		> 32 µg/mL
Cc1ccc(NCc2ccc(Oc3ccccn3)cc2)cc1				> 50 µg/mL
CC1=NN(CNc2c(O)c(S(=O)(=O)O)cc3ccccc23)C(=O)C1=NNn1c(-c2ccccc2)nc2ccccc2c1=O	broth dilution		24 h	41.8 µM
Cc1ccc(C)n1-c1ccc(-c2nnc(-c3ccc(Br)cc3)[nH]2)cc1	broth dilution	ATCC10145	18 h	125 µg/mL
C/C(O)=C1\C(=O)C(CC(C)C)N(C(=O)CCCCCc2ccccc2)C1=O (centres unmarked)		PA01		> 200 µg/mL
Clc1ccc(Cn2c(-c3ccc(Cl)cc3)nc3ccccc32)cc1	broth dilution	ATCC27853		256 µg/mL
CCCCCCC/C=C/C(=O)N1C(=O)/C(=C(\O)c2ccc(O)cc2)C(=O)C1CC(C)C (centres unmarked)		PA01		> 200 µg/mL
Cc1cccc(NCc2ccc(Oc3ccccn3)cc2)c1				> 25 µg/mL
CN(C)[C@@H]1C(O)=C(C(N)=O)C(=O)[C@@]2(O)C(O)=C3C(=O)c4c(O)c(NC(=O)CNC(C)(C)C)nc(F)c4C[C@H]3C[C@@H]12.Cl.Cl	broth dilution	ATCC27853		> 32 µg/mL
Cc1ccc2nc(-c3ccc(Cl)cc3)n(Cc3ccccc3)c2c1	broth dilution	ATCC27853		64 µg/mL
CN(C)CC(C)(C)CNc1nc(Cl)c2c(c1O)C(=O)C1=C(O)[C@]3(O)C(=O)C(C(N)=O)=C(O)[C@@H](N(C)C)[C@@H]3C[C@@H]1C2.Cl	broth dilution	ATCC27853		32 µg/mL
CCCCCCC/C=C/C(=O)N1C(=O)/C(=C(/C)O)C(=O)C1Cc1ccc(OC(C)(C)C)cc1 (centres unmarked)		PA01		> 200 µg/mL
CC(C)Oc1c(NC(=O)c2ccc(NC(=O)[C@H](CC(N)=O)NC(=O)c3ccc(NC(=O)c4ccc(C#N)cc4)cc3)cc2)ccc(C(=O)Nc2cc(C(=O)O)n(C)c2)c1O		PA14		> 64 µg/mL
CCCCCCC/C=C/C(=O)N1C(=O)/C(=C(\O)c2ccccc2)C(=O)C1CC(C)C (centres unmarked)		PA01		> 200 µg/mL
CN(Cc1ccc2cc3c(c(O)c2c1)C(=O)C1=C(O)[C@]2(O)C(=O)C(C(N)=O)=C(O)[C@@H](N(C)C)[C@@H]2C[C@@H]1C3)c1ccccc1	broth dilution	ATCC27853		32 µg/mL
CC(C)OCCNc1nc(Cl)c2c(c1O)C(=O)C1=C(O)[C@]3(O)C(=O)C(C(N)=O)=C(O)[C@@H](N(C)C)[C@@H]3C[C@@H]1C2.Cl.Cl.Cl	broth dilution	ATCC27853		> 32 µg/mL
CC(C)Oc1c(NC(=O)c2ccc(NC(=O)[C@H](CC(N)=O)NC(=O)c3ccc(NC(=O)c4ccc([N+](=O)[O-])c(OC(C)C)c4O)cc3)cc2)ccc(C(=O)Nc2ccc(C(=O)O)cc2)c1O		PA14		> 64 µg/mL
O=C(CCCCCC[P+](c1ccccc1)(c1ccccc1)c1ccccc1)Nc1cc(O)c(O)c(O)c1.[Br-]	broth dilution	ATCC27853	18 h	> 32 µg/mL
COc1ccc(NCc2ccc(Oc3ccccn3)cc2)cc1				> 25 µg/mL
CC1(C)S[C@@H]2[C@H](NC(=O)[C@H](N)c3ccccc3)C(=O)N2[C@H]1C(=O)O				> 200 µg/mL
COc1ncc(O)c2c1C[C@H]1C[C@H]3[C@H](N(C)C)C(O)=C(C(N)=O)C(=O)[C@@]3(O)C(O)=C1C2=O.Cl.Cl	broth dilution	ATCC27853		> 32 µg/mL
CC1=NN(CNc2ccccc2[N+](=O)[O-])C(=O)C1=NNn1c(-c2ccccc2)nc2ccccc2c1=O	broth dilution		24 h	50.4 µM
[H]/N=C(/N)N[C@H]1[C@H](O)[C@@H](O)[C@H](O[C@@H]2O[C@@H](C)[C@](O)(C=O)[C@H]2O[C@@H]2O[C@@H](CO)[C@H](O)[C@@H](O)[C@@H]2NC)[C@@H](N/C(N)=N\[H])[C@@H]1O	broth dilution	PAO1		64 µg/mL

SMILES	assay	test system	conditions	MIC
O=C(CCc1cc(O)c(O)c(O)c1)NCCCCCCCC[P+](c1ccccc1)(c1ccccc1)c1ccccc1.[Br-]	broth dilution	ATCC27853	18 h	> 32 µg/mL
CC(C)Oc1c(NC(=O)c2ccc(NC(=O)[C@H](CC(N)=O)NC(=O)c3ccc(NC(=O)c4ccc(C#N)c(F)c4)cc3)cc2)ccc(C(=O)Nc2ccc(C(=O)O)cc2)c1O		PA14		8 µg/mL
CC1(C)SC2C(NC(=O)C(NC(=O)C3=C(O)C(Cc4ccsc4)NC3=O)c3ccccc3)C(=O)N2C1C(=O)O (centres unmarked)				25 µg/mL
NC[C@H]1O[C@H](O[C@H]2[C@H](O)[C@@H](O[C@H]3O[C@H](CO)[C@@H](O)[C@H](N)[C@H]3O)[C@H](N)C[C@@H]2N)[C@H](N)C[C@@H]1O	broth dilution			13 µM
CCCCCCC#Cc1cncc(-c2nnc(SCc3ccc([N+](=O)[O-])o3)n2C2CC2)c1				≥ 20 µg/mL
C[C@@H](O)[C@H]1C(=O)N2C(C(=O)O)=C(S[C@@H]3CN[C@H](C(=O)N(C)C)C3)[C@H](C)[C@H]12	broth dilution		24 h	0.25 µg/mL
COc1c(C)c(OCc2ccccc2)c(C)c(O)c1C(=O)/C=C/c1ccccc1	broth dilution	ATCC27853		5000 µg/mL
O=[N+]([O-])c1ccc(-c2nc3cc(Cl)ccc3[nH]2)o1	broth dilution	ATCC27853		> 64 µg/mL
CNC(=O)c1cc(Oc2ccc(NC(=O)Nc3ccc(Cl)c(C(F)(F)F)c3)cc2)ccn1		DSM19882		> 100 µM
O=[N+]([O-])c1ccc(O)c2ncccc12	broth dilution	ATCC27853		16 µg/mL
CC(C)C1NC(=O)C(C(=O)NC(C(=O)NC2C(=O)N3C2SC(C)(C)C3C(=O)O)c2ccccc2)=C1O (centres unmarked)				50 µg/mL
CC[C@H]1OC(=O)[C@H](C)[C@@H](O[C@H]2C[C@@](C)(OC)[C@@H](O)[C@H](C)O2)[C@H](C)[C@@H](O[C@@H]2O[C@H](C)C[C@H](N(C)C)[C@H]2O)[C@](C)(O)C[C@@H](C)CN(C)[C@H](C)[C@@H](O)[C@]1(C)O	broth dilution			100 µg/mL
C/C(=C\c1ccc(C#N)cc1)C(=O)Nc1ccc(C(=O)N[C@@H](CC(N)=O)C(=O)Nc2ccc(C(=O)Nc3ccc(C(=O)Nc4ccc(C(=O)O)cc4)c(O)c3OC(C)C)cc2)cc1		PA14		1 µg/mL
Cc1ccc(C)n1-c1ccc(-c2n[nH]c(=S)[nH]2)cc1	broth dilution	ATCC10145	18 h	8 µg/mL
CC(=O)Nc1ccc(C(=O)Nc2ccc(C(=O)N[C@@H](CC(N)=O)C(=O)Nc3ccc(C(=O)Nc4ccc(C(=O)Nc5ccc(C(=O)O)cc5)c(O)c4OC(C)C)cc3)cc2)cc1		PA14		> 64 µg/mL
CCCCCCCCCCCC(=O)Oc1c(C)c(O)c(C(=O)/C=C/c2ccccc2)c(OC)c1C	broth dilution	ATCC27853		5000 µg/mL
O=c1cc(-c2ccccc2)oc2cc(O)c(O)c(O)c12	broth dilution	PAO1		256 µg/mL
COc1c(C)c(OC)c(C(=O)/C=C/c2ccccc2)c(OC)c1C	broth dilution	ATCC27853		5000 µg/mL
CC(C)Oc1c(NC(=O)c2ccc(NC(=O)[C@H](CC(N)=O)NC(=O)c3ccc(NC(=O)c4ccc(NC(N)=O)cc4)cc3)cc2)ccc(C(=O)Nc2ccc(C(=O)O)cc2)c1O		PA14		> 64 µg/mL
O=C(O)c1cn(C2CC2)c2cc(N3CCNCC3)c(F)cc2c1=O	broth dilution		24 h	9.43 µM
CC(C)Oc1c(NC(=O)c2ccc(NC(=O)[C@H](CC(N)=O)NC(=O)c3ccc(NC(=O)c4ccc(C#N)nc4)cc3)cc2)ccc(C(=O)Nc2ccc(C(=O)O)cc2)c1O		PA14		> 64 µg/mL
CC(C)CCNc1nc(Cl)c2c(c1O)C(=O)C1=C(O)[C@]3(O)C(=O)C(C(N)=O)=C(O)[C@@H](N(C)C)[C@@H]3C[C@@H]1C2.Cl.Cl.Cl	broth dilution	ATCC27853		> 32 µg/mL
NC[C@@H]1CN[C@H](CNC(=O)c2cc3ccc(-c4ccc(F)cc4)cc3[nH]2)C1	broth dilution	PAO1		25 µg/mL
CC(C)Oc1c(NC(=O)c2ccc(NC(=O)[C@H](CC(N)=O)NC(=O)c3ccc(NC(=O)C(C)Sc4ccc(C#N)cc4)cc3)cc2)ccc(C(=O)Nc2ccc(C(=O)O)cc2)c1O (some centres unmarked)		PA14		> 64 µg/mL
CC1(C)S[C@@H]2[C@H](NC(=O)C(C(=O)O)c3ccccc3)C(=O)N2[C@H]1C(=O)O (some centres unmarked)	broth dilution	CMCC10104		> 200 µM
